Measurements reported in ChEMBL document CHEMBL1129245, “N-heteroaryl-2-phenyl-3-(benzyloxy)piperidines: a novel class of potent orally active human NK1 antagonists” (J Med Chem, 1996).

Columns and labels:
[1] = species on record: Oryctolagus cuniculus; assay: Displacement of [3H]diltiazem from rabbit skeletal muscle calcium channel; type: tissue-based; details: Muscle tissue
[2] = target: Substance-P receptor (Homo sapiens, UniProt P25103); assay: Displacement of [125 I]-Tyr8 SP from the cloned human Tachykinin receptor 1 expressed in CHO cells; type: cell-based
Sequence of Substance-P receptor (P25103 whole entry): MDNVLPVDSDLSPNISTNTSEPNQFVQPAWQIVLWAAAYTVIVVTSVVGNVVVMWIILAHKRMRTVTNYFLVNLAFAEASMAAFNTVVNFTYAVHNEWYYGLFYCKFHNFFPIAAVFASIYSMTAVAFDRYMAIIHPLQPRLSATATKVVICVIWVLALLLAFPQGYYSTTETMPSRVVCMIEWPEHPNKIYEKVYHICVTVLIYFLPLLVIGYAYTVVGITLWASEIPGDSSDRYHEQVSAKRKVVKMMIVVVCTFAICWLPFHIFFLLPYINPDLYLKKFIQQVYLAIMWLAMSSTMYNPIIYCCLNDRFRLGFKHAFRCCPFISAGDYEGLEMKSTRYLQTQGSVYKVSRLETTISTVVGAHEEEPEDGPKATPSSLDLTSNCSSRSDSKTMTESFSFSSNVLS

[3] = VD values expressed in (L/Kg) in Rhesus monkey; type: ADME, organism-based, Macaca mulatta; details: in vivo
Method in brief: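 Rhesus monkeys dosed at 3 mg/kg in propylene glycol, intravenously and orally, with n = 2 per data point. Pharmacokinetic parameters calculated from the plasma concentration data using standard equations. Values given as mean ± SEM.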

[4] = VD values expressed in (L/Kg) in rat; type: ADME, organism-based; details: in vivo
Method in brief: (§1)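 Rats given compound intravenously and orally in solution. Three rats per time point sampled for plasma drug levels. Pharmacokinetic parameters calculated from the plasma concentration–time data using standard equations. Data reported as mean ± SEM.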

[5] = test system: Rattus norvegicus; assay: Plasma concentration after 3 mg/kg peroral dosing in rat at 8.0 hr in rats; type: ADME, organism-based; set-up: dose 3 mg/kg, route oral; details: in vivo, po
[6] = Bioavailability expressed as F% in Rhesus monkey; type: ADME, organism-based, Macaca mulatta; details: in vivo
[7] = Bioavailability in rat; type: ADME, organism-based; details: in vivo
[8] = test system: Rattus norvegicus; assay: Plasma concentration of 3 mg/kg iv after 0.25 hr in rats; type: ADME, organism-based; set-up: dose 3 mg/kg, route intravenous; details: in vivo; method in brief: as §1
[9] = test system: Rattus norvegicus; assay: Plasma concentration of 3 mg/kg iv after 0.5 hr in rats; type: ADME, organism-based; set-up: dose 3 mg/kg, route intravenous; details: in vivo; method in brief: as §1
[10] = test system: Rattus norvegicus; assay: Plasma concentration of 3 mg/kg iv after 1 hr in rats; type: ADME, organism-based; set-up: dose 3 mg/kg, route intravenous; details: in vivo; method in brief: as §1
[11] = test system: Rattus norvegicus; assay: Plasma concentration of 3 mg/kg iv after 2 hr in rats; type: ADME, organism-based; set-up: dose 3 mg/kg, route intravenous; details: in vivo; method in brief: as §1
[12] = test system: Rattus norvegicus; assay: Plasma concentration of 3 mg/kg iv after 3h in rats; type: ADME, organism-based; set-up: dose 3 mg/kg, route intravenous; details: in vivo; method in brief: as §1
[13] = test system: Rattus norvegicus; assay: Plasma concentration of 3 mg/kg iv after 4 hr in rats; type: ADME, organism-based; set-up: dose 3 mg/kg, route intravenous; details: in vivo; method in brief: as §1
[14] = test system: Rattus norvegicus; assay: Plasma concentration of 3 mg/kg iv after 5 hr in rats; type: ADME, organism-based; set-up: dose 3 mg/kg, route intravenous; details: in vivo; method in brief: as §1
[15] = test system: Rattus norvegicus; assay: Plasma concentration of 3 mg/kg iv after 6 hr in rats; type: ADME, organism-based; set-up: dose 3 mg/kg, route intravenous; details: in vivo; method in brief: as §1
[16] = test system: Rattus norvegicus; assay: Plasma concentration of 3 mg/kg iv after 7 hr in rats; type: ADME, organism-based; set-up: dose 3 mg/kg, route intravenous; details: in vivo; method in brief: as §1
[17] = test system: Rattus norvegicus; assay: Plasma concentration of 3 mg/kg iv after 8 hr in rats; type: ADME, organism-based; set-up: dose 3 mg/kg, route intravenous; details: in vivo; method in brief: as §1
[18] = test system: Rhesus monkey; assay: Plasma concentration after 3 mg/kg intravenous dosing in Rhesus monkey at 0.5 hr; type: ADME, organism-based, Macaca mulatta; set-up: dose 3 mg/kg, route intravenous; details: in vivo
Method in brief: (§2)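 Rhesus monkeys dosed at 3 mg/kg in propylene glycol, intravenously and orally, n = 2 per data point. Plasma concentrations given as mean ± SEM, and pharmacokinetic parameters calculated with standard equations.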

[19] = test system: Rhesus monkey; assay: Plasma concentration after 3 mg/kg intravenous dosing in Rhesus monkey at 1.0 hr; type: ADME, organism-based, Macaca mulatta; set-up: dose 3 mg/kg, route intravenous; details: in vivo; method in brief: as §2
[20] = test system: Rhesus monkey; assay: Plasma concentration after 3 mg/kg intravenous dosing in Rhesus monkey at 2.0 hr; type: ADME, organism-based, Macaca mulatta; set-up: dose 3 mg/kg, route intravenous; details: in vivo; method in brief: as §2
[21] = test system: Rhesus monkey; assay: Plasma concentration after 3 mg/kg intravenous dosing in Rhesus monkey at 4.0h; type: ADME, organism-based, Macaca mulatta; set-up: dose 3 mg/kg, route intravenous; details: in vivo, 4 h; method in brief: as §2
[22] = test system: Rhesus monkey; assay: Plasma concentration after 3 mg/kg intravenous dosing in Rhesus monkey at 6.0 hr; type: ADME, organism-based, Macaca mulatta; set-up: dose 3 mg/kg, route intravenous; details: in vivo; method in brief: as §2
[23] = test system: Rhesus monkey; assay: Plasma concentration after 3 mg/kg intravenous dosing in Rhesus monkey at 8.0 hr; type: ADME, organism-based, Macaca mulatta; set-up: dose 3 mg/kg, route intravenous; details: in vivo; method in brief: as §2
[24] = test system: Rhesus monkey; assay: Plasma concentration after 3 mg/kg peroral dosing in Rhesus monkey at 0.167 hr; type: ADME, organism-based, Macaca mulatta; set-up: dose 3 mg/kg, route oral; details: in vivo, po; method in brief: as §2
[25] = test system: Rhesus monkey; assay: Plasma concentration after 3 mg/kg peroral dosing in Rhesus monkey at 0.5 hr; type: ADME, organism-based, Macaca mulatta; set-up: dose 3 mg/kg, route oral; details: in vivo, po; method in brief: as §2
[26] = test system: Rattus norvegicus; assay: Plasma concentration after 3 mg/kg peroral dosing in rat at 5.0 hr in rats; type: ADME, organism-based; set-up: dose 3 mg/kg, route oral; details: in vivo, po
[27] = test system: Rhesus monkey; assay: Plasma concentration after 3 mg/kg peroral dosing in Rhesus monkey at 1.0 hr; type: ADME, organism-based, Macaca mulatta; set-up: dose 3 mg/kg, route oral; details: in vivo, po; method in brief: as §2
[28] = test system: Rhesus monkey; assay: Plasma concentration after 3 mg/kg peroral dosing in Rhesus monkey at 2.0 hr; type: ADME, organism-based, Macaca mulatta; set-up: dose 3 mg/kg, route oral; details: in vivo, po; method in brief: as §2
[29] = test system: Rhesus monkey; assay: Plasma concentration after 3 mg/kg peroral dosing in Rhesus monkey at 4.0h; type: ADME, organism-based, Macaca mulatta; set-up: dose 3 mg/kg, route oral; details: in vivo, po, 4 h; method in brief: as §2
[30] = test system: Rhesus monkey; assay: Plasma concentration after 3 mg/kg peroral dosing in Rhesus monkey at 6.0 hr; type: ADME, organism-based, Macaca mulatta; set-up: dose 3 mg/kg, route oral; details: in vivo, po; method in brief: as §2
[31] = test system: Rhesus monkey; assay: Plasma concentration after 3 mg/kg peroral dosing in Rhesus monkey at 8.0 hr; type: ADME, organism-based, Macaca mulatta; set-up: dose 3 mg/kg, route oral; details: in vivo, po; method in brief: as §2
[32] = test system: Rattus norvegicus; assay: Plasma concentration after 3 mg/kg peroral dosing in rat at 0.083 hr in rats; type: ADME, organism-based; set-up: dose 3 mg/kg, route oral; details: in vivo, po
[33] = test system: Rattus norvegicus; assay: Plasma concentration after 3 mg/kg peroral dosing in rat at 0.25 hr in rats; type: ADME, organism-based; set-up: dose 3 mg/kg, route oral; details: in vivo, po
[34] = test system: Rattus norvegicus; assay: Plasma concentration after 3 mg/kg peroral dosing in rat at 0.5 hr in rats; type: ADME, organism-based; set-up: dose 3 mg/kg, route oral; details: in vivo, po
[35] = test system: Rattus norvegicus; assay: Plasma concentration after 3 mg/kg peroral dosing in rat at 1.0 hr in rats; type: ADME, organism-based; set-up: dose 3 mg/kg, route oral; details: in vivo, po
[36] = test system: Rattus norvegicus; assay: Plasma concentration after 3 mg/kg peroral dosing in rat at 3.0 hh in rats; type: ADME, organism-based; set-up: dose 3 mg/kg, route oral; details: in vivo, po
[37] = test system: Rattus norvegicus; assay: Plasma concentration after 3 mg/kg peroral dosing in rat at 4.0h in rats; type: ADME, organism-based; set-up: dose 3 mg/kg, route oral; details: in vivo, po, 4 h
[38] = test system: Rattus norvegicus; assay: Plasma concentration after 3 mg/kg peroral dosing in rat at 6.0 hr in rats; type: ADME, organism-based; set-up: dose 3 mg/kg, route oral; details: in vivo, po
[39] = test system: Rattus norvegicus; assay: Plasma concentration after 3 mg/kg peroral dosing in rat at 7.0 hr in rats; type: ADME, organism-based; set-up: dose 3 mg/kg, route oral; details: in vivo, po
[40] = test system: Mustela putorius furo; assay: Effects on […] and vomiting response in ferrets induced by 10 mg/kg iv dose of cisplatin; type: functional
Method in brief: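 Ferrets given cisplatin 10 mg/kg iv to induce retching and vomiting. Test compound given iv; response observed over a 4 h period, n = 6-8 per group.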

[41] = test system: Cavia porcellus; assay: Inhibition of SP induced dermal extravasation in the guinea pig after peroral administration; type: functional; details: read-out: ID50 (the source's name)
Method in brief: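 Guinea pigs were dosed orally, then challenged with intradermal SP 1 h later. Vascular leakage was measured as Evans blue extravasation into the skin. Dose-response was run with 5-12 animals per point, and ID50 is reported in mg/kg po.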

[42] = test system: Rattus norvegicus; assay: Inhibition of […] of the rat after intravenous administration; type: functional; details: read-out: ID50 (the source's name)
Method in brief: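 Rats given test compound intravenously. Plasma extravasation in the dura mater measured, n = 8-10. ID50 reported in mg/kg iv.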

[43] = test system: Rhesus monkey; assay: Plasma concentration after 3 mg/kg intravenous dosing in Rhesus monkey at 0.167 hr; type: ADME, organism-based, Macaca mulatta; set-up: dose 3 mg/kg, route intravenous; details: in vivo; method in brief: as §2
[44] = test system: Rattus norvegicus; assay: Plasma concentration after 3 mg/kg peroral dosing in rat at 2.0 hr in rats; type: ADME, organism-based; set-up: dose 3 mg/kg, route oral; details: in vivo, po
[45] = test system: Rattus norvegicus; assay: Plasma concentration of 3 mg/kg iv after 0.083 hr in rats; details: in vivo
[46] = Plasma clearance after intravenous administration dosing (3 mg/kg) in rat
[47] = Plasma clearance after intravenous administration dosing (3 mg/kg) in Rhesus monkey
[48] = species on record: Oryctolagus cuniculus; assay: Displacement of [3H]diltiazem from rabbit skeletal muscle calcium channel at 30 uM; type: tissue-based; details: Muscle tissue
[49] = test system: Cavia porcellus; assay: Inhibition of SP induced dermal guinea pig after peroral administration; type: functional; details: read-out: ID50 (the source's name)
Method in brief: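 Guinea pigs dosed orally with antagonist, then challenged 1 h later with intradermal substance P. Vascular leakage measured as extravasation of Evans blue dye. ID50 (mg/kg po) taken from dose-response data, 5-12 animals per data point.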

## FC(F)(F)c1cc(CO[C@H]2CCCN(Cc3n[nH]c(S)n3)[C@H]2c2ccccc2)cc(C(F)(F)F)c1
[1]
  Binding affinity: 10 µM
[2]
  IC50: 0.8 nM

## O=c1[nH]nc(CN2CCC[C@H](OCc3cc(C(F)(F)F)cc(C(F)(F)F)c3)[C@@H]2c2ccccc2)[nH]1
[3]
  Vd: 0.55 L/kg
[4]
  Vd: 6.5 L/kg
[5]
  Concentration: < 5 ng/mL
[6]
  bioavailability: 23.7%
[7]
  bioavailability: 46%
[8]
  Concentration: 244 ng/mL
[9]
  Concentration: 291 ng/mL
[10]
  Concentration: 203 ng/mL
[11]
  Concentration: 135 ng/mL
[12]
  Concentration: 52 ng/mL
[13]
  Concentration: 30 ng/mL
[14]
  Concentration: 21 ng/mL
[15]
  Concentration: 9 ng/mL
[16]
  Concentration: < 5 ng/mL
[17]
  Concentration: < 5 ng/mL
[18]
  Concentration: 5020 ng/mL
[19]
  Concentration: 3660 ng/mL
[20]
  Concentration: 3080 ng/mL
[21]
  Concentration: 1980 ng/mL
[22]
  Concentration: 1220 ng/mL
[23]
  Concentration: 720 ng/mL
[24]
  Concentration: 20 ng/mL
[25]
  Concentration: 50 ng/mL
[26]
  Concentration: 25 ng/mL
[27]
  Concentration: 80 ng/mL
[28]
  Concentration: 150 ng/mL
[29]
  Concentration: 520 ng/mL
[30]
  Concentration: 580 ng/mL
[31]
  Concentration: 500 ng/mL
[32]
  Concentration: 11 ng/mL
[33]
  Concentration: 29 ng/mL
[34]
  Concentration: 70 ng/mL
[35]
  Concentration: 45 ng/mL
[36]
  Concentration: 65 ng/mL
[37]
  Concentration: 41 ng/mL
[38]
  Concentration: 12 ng/mL
[39]
  Concentration: < 5 ng/mL
[1]
  Binding affinity: 12.6 µM
[40]
  ID90: 1 mg/kg
[2]
  IC50: 0.05 nM
[41]
  ED50: 0.037 mg/kg
[42]
  ED50: 0.028 mg/kg
[43]
  Concentration: 5240 ng/mL
[44]
  Concentration: 94 ng/mL
[45]
  Concentration: 599 ng/mL
[46]
  clearance: 73 mL/min/kg
[47]
  clearance: 2.4 mL/min/kg

## NC(=O)CN1CCC[C@H](OCc2cc(C(F)(F)F)cc(C(F)(F)F)c2)[C@@H]1c1ccccc1
[48]
  Binding affinity: 16%
[49]
  ED50: 0.8 mg/kg

## FC(F)(F)c1cc(CO[C@H]2CCCN(Cc3cnc[nH]3)[C@H]2c2ccccc2)cc(C(F)(F)F)c1
[2]
  IC50: 0.9 nM
